According to paper PMC12198371 (Nature Communications, 2025):
Each block holds one compound with its values, some of them ahead of it. Positions of bridges follow the written chain, without caps; N, C: chain ends. Residues, ends and D or L forms follow the SMILES beside them. No end group written: not given here.

What was measured:
[1] = biological target: α-chymotrypsin (PT5) (Bos taurus, UniProt P00766); assay: Yeast surface display titration; assay type: binding, bovine
[2] = biological target: carbapenemase GES-5 (PT3) (Klebsiella pneumoniae, UniProt Q09HD0); assay: Surface plasmon resonance; assay type: binding; conditions: soluble chemically synthesised isomers of MP3.2
Chain of carbapenemase GES-5 (PT3) (Q09HD0 19-287): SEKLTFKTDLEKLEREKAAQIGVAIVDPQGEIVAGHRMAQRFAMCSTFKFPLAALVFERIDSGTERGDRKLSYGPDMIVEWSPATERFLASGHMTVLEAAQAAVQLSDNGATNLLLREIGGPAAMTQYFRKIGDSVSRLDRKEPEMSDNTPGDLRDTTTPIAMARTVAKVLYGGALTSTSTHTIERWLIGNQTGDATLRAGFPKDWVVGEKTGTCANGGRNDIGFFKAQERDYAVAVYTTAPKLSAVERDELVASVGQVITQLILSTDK
Outline: (§1)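 Targets were amine-coupled with EDC/NHS, then ethanolamine pH 8.5. PT1 was coupled at 200 µg/mL and PT5 at 30 µg/mL, both in 10 mM NaAc pH 5.2. PT3 was coupled at 10 µg/mL in 10 mM NaAc pH 4.5. Two-fold dilutions of chemically synthesised peptide were run in PBS pH 7.4 with 0.005% Tween-20 and 2% DMSO, at 25 °C and 30 µL/min. KD, kon and koff were recorded.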

[3] = biological target: bovine α-chymotrypsin (PT5) (Bos taurus, UniProt P00766); assay: Residual enzyme activity, chromogenic substrate; assay type: biochemical
[4] = biological target: α-chymotrypsin; conditions: natural inhibitor, Fig. 9d; cited from earlier work
[5] = test system: strep-tactin (PH2.1); assay: Yeast surface display titration, specificity; assay type: binding; conditions: from KDapp values
[6] = biological target: streptavidin (PT2) (Streptomyces avidinii, UniProt P22629); assay: Yeast surface display titration; assay type: binding
Chain of streptavidin (PT2) (P22629 37-163 limits assumed): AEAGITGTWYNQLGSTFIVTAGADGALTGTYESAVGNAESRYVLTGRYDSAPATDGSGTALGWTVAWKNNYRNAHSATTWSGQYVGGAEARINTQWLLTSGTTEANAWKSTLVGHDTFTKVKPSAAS

[7] = biological target: carbonic anhydrase (PT4) (Bos taurus, UniProt P00921); assay: Yeast surface display titration; assay type: binding, bovine; conditions: ratio of KDapp values
Chain of carbonic anhydrase (PT4) (P00921 whole entry): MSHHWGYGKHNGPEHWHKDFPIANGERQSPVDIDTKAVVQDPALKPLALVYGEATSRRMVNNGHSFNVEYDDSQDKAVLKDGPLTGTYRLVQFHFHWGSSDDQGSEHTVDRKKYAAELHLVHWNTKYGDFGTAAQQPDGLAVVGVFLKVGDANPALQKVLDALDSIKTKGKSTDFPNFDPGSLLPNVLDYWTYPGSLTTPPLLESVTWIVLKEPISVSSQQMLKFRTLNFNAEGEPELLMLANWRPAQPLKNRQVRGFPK

[8] = biological target: T1, aldolase (PT1) (Oryctolagus cuniculus, UniProt P00883); assay: Yeast surface display titration; assay type: binding, rabbit
T1 sequence (P00883 1-364): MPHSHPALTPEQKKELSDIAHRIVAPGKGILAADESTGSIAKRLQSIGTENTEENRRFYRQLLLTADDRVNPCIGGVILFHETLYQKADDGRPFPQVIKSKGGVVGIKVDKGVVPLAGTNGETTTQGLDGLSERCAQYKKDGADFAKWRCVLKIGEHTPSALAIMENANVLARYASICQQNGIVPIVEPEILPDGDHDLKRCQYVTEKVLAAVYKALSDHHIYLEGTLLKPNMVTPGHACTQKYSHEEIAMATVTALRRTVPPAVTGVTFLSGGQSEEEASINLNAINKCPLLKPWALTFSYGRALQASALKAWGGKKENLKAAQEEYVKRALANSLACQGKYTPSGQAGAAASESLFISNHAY

[9] = biological target: T1, aldolase (PT1); assay: Surface plasmon resonance; assay type: binding, rabbit; conditions: PT1 (tetrameric), 600 pM vs 326 nM
Outline: as §1

tighter binding to PT5 than MP5.5 ([1]; ratio of KDapp values): 46 fold
Kd ([1]; read-out: KDapp, yeast-displayed peptide vs soluble PT5, text value): 0.2 nM
Compound: ACAWCLRGTICCSG (also: bicyclic or more (positions not given here)) [MP5.4]

Compound: MP3.2.2: chemically synthesised ‘two rings’ isomer of MP3.2 (ACRYICLSFRHCGWFCSG-NH2; disulfide 12-16, 2-6; N-terminus assumed; SMILES CC[C@H](C)[C@@H]1NC(=O)[C@H](Cc2ccc(O)cc2)NC(=O)[C@H](CCCNC(=N)N)NC(=O)[C@@H](NC(=O)[C@H](C)N)CSSC[C@@H](C(=O)N[C@@H](CC(C)C)C(=O)N[C@@H](CO)C(=O)N[C@@H](Cc2ccccc2)C(=O)N[C@@H](CCCNC(=N)N)C(=O)N[C@@H](Cc2c[nH]cn2)C(=O)N[C@H]2CSSC[C@@H](C(=O)N[C@@H](CO)C(=O)NCC(N)=O)NC(=O)[C@H](Cc3ccccc3)NC(=O)[C@H](Cc3c[nH]c4ccccc34)NC(=O)CNC2=O)NC1=O)
interaction with immobilised PT3 (SPR), in words [2]: no or very weak interactions

Compound: CC[C@H](C)[C@H](NC(=O)[C@@H](NC(=O)CNC(=O)[C@H](CCCNC(=N)N)NC(=O)[C@H](CC(C)C)NC(=O)[C@@H]1CSSC[C@H](NC(=O)[C@H](C)N)C(=O)N[C@@H](C)C(=O)N[C@@H](Cc2c[nH]c3ccccc23)C(=O)N1)[C@@H](C)O)C(=O)N[C@H]1CSSC[C@@H](C(=O)N[C@@H](CO)C(=O)NCC(N)=O)NC1=O [MP5.4.2] (H-ACAWCLRGTICCSG-NH2; disulfide 2-5, 11-12)
Ki [3]: 11.3 nM

Compound: H-TVLRGCWTFSFPPKPCI-NH2 [HECI, reference compound]
Ki [4]: 3900 nM

tighter binding to PH2.1 than to PT2 [5]: ~2 fold
Compound: ACIMVHYDRVECSG (disulfide 2-12 (inferred)) [MP2.3]

higher binding affinity to PT5 than MP5.2 ([1]; ratio of KDapp values): 2 fold
tighter binding to PT5 than MP5.5 ([1]; ratio of KDapp values): 5 fold
Compound: CC[C@H](C)[C@@H]1NC(=O)[C@H](Cc2c[nH]c3ccccc23)NC(=O)[C@H]([C@@H](C)O)NC(=O)[C@H](Cc2c[nH]c3ccccc23)NC(=O)[C@H](CC(=O)O)NC(=O)[C@H](CCCNC(=N)N)NC(=O)[C@@H](NC(=O)[C@H](C)N)CSSC[C@@H](C(=O)N[C@@H](CO)C(=O)NCC(N)=O)NC(=O)[C@H](CCC(N)=O)NC1=O [MP5.1] (H-ACRDWTWIQCSG-NH2; disulfide 2-10)

Compound: CC[C@H](C)[C@@H]1NC(=O)[C@H](C(C)C)NC(=O)[C@H](Cc2ccc(O)cc2)NC(=O)[C@H](Cc2ccccc2)NC(=O)[C@H](CCC(N)=O)NC(=O)[C@@H]2CCCN2C(=O)[C@H](Cc2c[nH]cn2)NC(=O)[C@H](Cc2ccc(O)cc2)NC(=O)[C@H](Cc2c[nH]cn2)NC(=O)[C@@H](NC(=O)[C@H](C)N)CSSC[C@@H](C(=O)N[C@@H](CO)C(=O)NCC(N)=O)NC1=O [MP2.2] (H-ACHYHPQFYVICSG-NH2; disulfide 2-12)
tighter binding to PT2 than MP2.5 ([6]; ratio of KDapp values): 3 fold

Compound: CC[C@H](C)[C@@H]1NC(=O)[C@H]([C@@H](C)O)NC(=O)CNC(=O)[C@H](CCCNC(=N)N)NC(=O)[C@H](CC(C)C)NC(=O)[C@@H]2CSSC[C@@H](C(=O)N[C@@H](CO)C(=O)NCC(N)=O)NC(=O)[C@H](CSSC[C@H](NC(=O)[C@H](C)N)C(=O)N[C@@H](C)C(=O)N[C@@H](Cc3c[nH]c4ccccc34)C(=O)N2)NC1=O [MP5.4.1] (H-ACAWCLRGTICCSG-NH2; disulfide 2-11, 5-12)
Ki [3]: 50.8 nM

higher binding affinity for PT4 than MP4.4 [7]: 16 fold
tighter binding to PT4 than MP4.2 [7]: 4 fold
tighter binding to PT4 than MP4.3 [7]: 9 fold
Compound: ACLVGPYYMLDCSG (disulfide 2-12 (inferred)) [MP4.1]

Compound: ACHYHPQFYMRCSG (disulfide 2-12 (inferred)) [MP2.6]
tighter binding to PT2 than MP2.4 ([6]; ratio of KDapp values): 6 fold
Kd ([6]; read-out: KDapp, yeast-displayed peptide vs soluble PT2, text value): 0.2 to 0.3 nM

Compound: MP3.2.1: chemically synthesised ‘two rings’ isomer of MP3.2 (ACRYICLSFRHCGWFCSG-NH2; disulfide 2-12, 6-16; N-terminus assumed; SMILES CC[C@H](C)[C@@H]1NC(=O)[C@H](Cc2ccc(O)cc2)NC(=O)[C@H](CCCNC(=N)N)NC(=O)[C@@H](NC(=O)[C@H](C)N)CSSC[C@@H]2NC(=O)[C@H](Cc3c[nH]cn3)NC(=O)[C@H](CCCNC(=N)N)NC(=O)[C@H](Cc3ccccc3)NC(=O)[C@H](CO)NC(=O)[C@H](CC(C)C)NC(=O)[C@H](CSSC[C@@H](C(=O)N[C@@H](CO)C(=O)NCC(N)=O)NC(=O)[C@H](Cc3ccccc3)NC(=O)[C@H](Cc3c[nH]c4ccccc34)NC(=O)CNC2=O)NC1=O)
interaction with immobilised PT3 (SPR), in words [2]: no or very weak interactions

tighter binding to PT5 than MP5.5 ([1]; ratio of KDapp values): 3 fold
Compound: ACCYRIYCPCSG (also: bicyclic or more (positions not given here)) [MP5.3]

tighter binding to PH2.1 than to PT2 [5]: ~ 10 fold
Compound: ACSMCHPQGDFCYWACSG (also: bicyclic or more (positions not given here)) [MP2.1]

Compound: CC(C)C[C@@H]1NC(=O)[C@H](C(C)C)NC(=O)[C@H](CCC(=O)O)NC(=O)[C@@H](NC(=O)[C@H](C)N)CSSC[C@@H](C(=O)N[C@@H](CO)C(=O)NCC(N)=O)NC(=O)CNC(=O)[C@H]([C@@H](C)O)NC(=O)[C@H](Cc2c[nH]c3ccccc23)NC(=O)[C@H](CC(=O)O)NC(=O)[C@H](Cc2ccc(O)cc2)NC(=O)[C@H](CO)NC1=O [MP1.1] (H-ACEVLSYDWTGCSG-NH2; disulfide 2-12)
Kd [8]: 0.6 nM
discrepancy between KD by yeast surface titration and by SPR [9]: ~ 500 fold
